Measurements published in ChEMBL document CHEMBL1125837, “Nicotinamide ethers: novel inhibitors of calcium-independent phosphodiesterase and [3H]rolipram binding” (J Med Chem, 1991).

What was measured:
Phosphodiesterase 4 [1] = target: T1, Phosphodiesterase 4 (Rattus norvegicus, UniProt P14270+P14646+P14644+P54748); test: Inhibition of [3H]rolipram binding to rat brain membranes.; format: cell membranes, Membrane
How it was run: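 Rat brain homogenized in ice-cold 50 mM Tris/1.2 mM MgCl2, pH 8.0, washed twice by centrifugation and used at 0.5 mg protein/mL. Incubated with [3H]rolipram and test compound at various concentrations for 30 min at 25 °C, in triplicate. Glass-fiber filtration, three ice-cold washes, scintillation counting. IC50 from semilog plots of percent inhibition vs concentration.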

Phosphodiesterase 4 [2] = target: T1, Phosphodiesterase 4; test: Inhibition of [3H]cAMP (NEN NET-275) binding to Calcium-Independent Phosphodiesterase from rat brain.
How it was run: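 Enzyme from fresh rat brain (Davis method). Test compound or vehicle with enzyme in [3H]cAMP substrate in Tris-HCl/MgCl2 buffer, 37 °C for 8 min, in triplicate. Stopped by boiling 2 min. Carrier 5'-AMP added; boronate affinity gel separated [3H]-5'-AMP from cAMP, and product counted by scintillation. IC50 from dose-response curves of three log concentrations, each in triplicate.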

Mus musculus = species: Mus musculus; test: Minimal effective peroral dose in mouse reserpine hypothermia test; format: functional; conditions: po, read-out: MED

Row | IC50 (Phosphodiesterase 4 [1]) [µM] | IC50 (Phosphodiesterase 4 [2]) [µM] | Compound | minimal effective dose (Mus musculus) [mg/kg]
1 | > 100 | 10 | O=C(NCc1ccccc1)c1cccnc1Oc1ccccc1F | 0.01
2 | 19 | 2.2 | O=C(NCc1ccccc1)c1cccnc1Oc1ccc(Cl)c(Cl)c1 | > 3.2
3 | 51 | 4 | O=C(NCc1ccc(F)cc1)c1cccnc1Oc1ccc(F)cc1 | 0.01
4 | 37 | 2.9 | O=C(NCc1ccccc1)c1cccnc1Oc1ccc(F)cc1 | 0.01
5 | 22 | 9.8 | N#Cc1cccc(Oc2ncccc2C(=O)NCc2ccccc2)c1 | 0.1
6 | 25 | 0.54 | Cc1ccc(CNC(=O)c2cccnc2Oc2ccc(F)cc2)cc1 | 0.001
7 | 49 | 1.8 | O=C(NCc1ccccc1)c1cccnc1Oc1ccccc1 | 0.32
8 | 54 | 6.5 | O=C(NCc1ccccc1)c1cccnc1Oc1cccc(C(F)(F)F)c1 | 3.2
9 | 100 | 3.1 | COc1ccc(Oc2ncccc2C(=O)NCc2ccccc2)cc1 | 0.01
10 | 26 | 3.1 | CC(C)NC(=O)c1cccnc1Oc1ccc(F)cc1 | 0.001
11 | 23 | 2.5 | COc1cccc(Oc2ncccc2C(=O)NCc2ccccc2)c1 | 0.01
12 | 27 | 0.22 | O=C(NCc1ccccc1)c1cccnc1OC1CC2CCC1C2 (stereo unspecified) | 1
13 | > 100 | > 10 | COc1ccccc1Oc1ncccc1C(=O)NCc1ccccc1 | > 3.2
14 | 6.6 | 1.4 | COC(=O)c1cccc(Oc2ncccc2C(=O)NCc2ccccc2)c1 | 0.001
15 | 43 | 2.2 | O=C(Nc1ccccc1)c1cccnc1Oc1ccc(F)cc1 | 0.001
16 | 29 | 1.8 | O=C(NCc1ccccc1)c1cccnc1Oc1cccc(F)c1 | 0.01
17 | 26 | 0.73 | COc1ccc(CNC(=O)c2cccnc2Oc2ccc(F)cc2)cc1 | 3.2
